Reference: ChEMBL document CHEMBL1126051, “New thymidine triphosphate analogue inhibitors of human immunodeficiency virus-1 reverse transcriptase” (J Med Chem, 1992)

target: Human immunodeficiency virus type 1 reverse transcriptase (Human immunodeficiency virus 1, UniProt Q72547); test: The compound was tested for the inhibition of human immunodeficiency virus-1 reverse transcriptase(HIV-1 RT).
Summary of the method: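 Ki by kinetics: HIV-1 RT p66 at 60 ng/mL with 0.4 μM poly(rA)-oligo(dT), inhibitor, and [3H]TTP varied over 4-20 μM, in pH 8.0 Tris buffer with 6 mM MgCl2, 8 mM DTT, 80 mM KCl. Incubated 37 °C for 30 min, then EDTA quench. 3H incorporation counted on DE-81 paper; Ki taken from double-reciprocal plots.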

Row | Ki | SMILES
1 | 19.1 µM | Cc1cn([C@H]2C[C@@H](O)[C@@H](OP(=O)(O)NP(=O)(O)NP(=O)(O)O)O2)c(=O)[nH]c1=O
2 | 15 µM | Cc1cn([C@H]2CC[C@@H](OP(=O)(O)NP(=O)(O)OP(=O)(O)O)O2)c(=O)[nH]c1=O
3 | 22 µM | Cc1cn([C@H]2C[C@@H](N=[N+]=[N-])[C@@H](OP(=O)(O)NP(=O)(O)OP(=O)(O)O)O2)c(=O)[nH]c1=O
